This is a sample that favours compounds with a hit; in the whole collection about 0.72% have one here.
PolyA inhibitor: polyadenylation inhibitors in yeast reporter cells, primary screen, luminescence, S. cerevisiae; S. cerevisiae SKY197-pL101 polyadenylation reporter, beta-gal luminescence; efflux-impaired pdr1/pdr3 knockout yeast; score 100 = 6 SD above DMSO; activity score, % at 12 µM; 300,000 tested, 0.02% active; AID 1875, 2009;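 active means lowest replicate activity score at least 50, where 100 means six control SD above control mean; inconclusive means lowest score under 50 but half or more replicates reach 50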;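 further: yeast exposed to compound for 9 h at 30 °C; higher score means more reporter readthrough which indicates perturbed polyadenylation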
STK33 inh: inhibitors of purified STK33 kinase, primary screen, biochemical, ADP-Glo luminescence, homogeneous, cell-free | MBP phosphorylation | inhibition, % at 10 µM | 320,000 tested, 0.073% active | AID 2661, 2010;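 active means inhibition at or above 25%, using the most active replicate where run in duplicate; inactive means inhibition below 25%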
GSK3beta inhib: human GSK3beta kinase inhibitors, primary screen, biochemical, cell-free homogeneous, HTS; activity score (negative = inhibition), % at 10 µM; GST-GSK3beta kinase, ADP-Glo luminescence, 60 min; hits give low values; AID 2097, 2009; 300,000 tested, 0.038% active;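 active means more than half of replicate wells score below -50%, meaning over 50% inhibition versus plate controls; inconclusive means some replicates but at most half score below -50%; inactive means no replicate scores below -50%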;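 further: 0% = median DMSO wells and -100% = median GW8510 positive control wells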
Target sequence (P49841 whole entry, looked up): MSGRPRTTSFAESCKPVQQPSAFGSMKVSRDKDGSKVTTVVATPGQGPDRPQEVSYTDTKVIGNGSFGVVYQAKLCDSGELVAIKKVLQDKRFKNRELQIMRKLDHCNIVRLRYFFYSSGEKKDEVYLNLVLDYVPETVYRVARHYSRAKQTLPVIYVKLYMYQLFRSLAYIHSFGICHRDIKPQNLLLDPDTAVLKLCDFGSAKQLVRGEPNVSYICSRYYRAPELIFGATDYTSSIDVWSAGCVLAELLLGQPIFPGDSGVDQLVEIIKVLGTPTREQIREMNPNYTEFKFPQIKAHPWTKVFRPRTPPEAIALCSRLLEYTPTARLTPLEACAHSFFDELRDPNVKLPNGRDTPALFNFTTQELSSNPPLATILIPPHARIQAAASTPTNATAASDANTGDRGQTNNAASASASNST
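Test system: GST-tagged human GSK3beta kinase, cell-free; evaluation: activity score scaled between in-plate DMSO and GW8510 controls; measured by: ADP-Glo luminescence; incubation: 60 min reaction, RT; benchmarks: DMSO and 20 µM GW8510; reagent: peptide substrate plus 25 µM ATP (final); medium: Tris/MgCl2 kinase buffer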
Yeast superoxide: reduction of superoxide in aged yeast, primary screen, HTS; S. cerevisiae aged cells, superoxide DHE fluorescence; hits give low values; superoxide response (% of plate mean), % at 10 µM; 330,000 tested, 0.18% active; AID 2690, 2010;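 active means superoxide response under a set limit, about three screen SD below normal, cut at about 65% in these data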;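 further: yeast aged for seven days with compound at 30 °C before DHE staining; 100% = average MFI of all compound-treated wells on the plate with controls excluded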
AI-2 QS mod: Vibrio harveyi AI-2 quorum sensing modulators, primary screen, JMH597 strain, luminescence/OD600 ratio | Vibrio harveyi JMH597 AI-2 luminescence/OD600 ratio, 9 h; hits give low values; strain lacks LuxN and CqsS sensors; 0 = neutral-control median | activity change, % at 7.5 µM | 300,000 tested, 0.4% active | AID 2094, 2009; in the data active means activity change below about -75%, passing the limit was not always enough; inconclusive means no clear call, values can overlap the other calls;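 further: luminescence divided by OD600 gain over 9 h not by final OD600 alone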
GSK3A inh: blockers of GSK3A enzyme activity – biochemical, luminescence, cell-free homogeneous, HTS, primary screen; GSK-3 alpha kinase, ADP-Glo luminescence, 60 min; inhibition, % at 10 µM; 320,000 tested, 0.1% active;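 active means more than half of replicates show inhibition above 20%; inconclusive means some but at most half of replicates above 20% inhibition; inactive means no replicate shows inhibition above 20%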;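 further: GST-tagged GSK-3 alpha with peptide substrate and 25 µM ATP; 0% = DMSO neutral wells and 100% = GW8510 positive control wells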
JMH597 growth: Vibrio harveyi growth inhibition, confirmation, counter-screen for AI-2 quorum sensing project, JMH597 strain, OD600 absorbance. 750 tested, 1% active. 9 h; lacks LuxN and CqsS sensors. shares compounds with AI-2 QS mod. AID 2726, 2010. growth inhibition, % at 7.5 µM;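 active means every replicate shows growth inhibition above 50%; inconclusive means at least half, but not all, replicates pass that cutoff; inactive means fewer than half of replicates pass it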
BB721 const-QS lum: luminescence inhibition in constitutive-on V. harveyi, confirmation, counter-screen for LuxS inhibitor project, strain BB721, luminescence readout; shares compounds with AI-2 QS mod; Vibrio harveyi BB721 luminescence, 9 h; inhibition, % at 7.5 µM; 750 tested, 95% active; AID 2727, 2010;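 active means inhibition above about 80% in every replicate, not just on average, limit read from the data; inconclusive means at least half of replicates past the limit, but not all; inactive means fewer than half of replicates past the limit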
BB721 growth: growth inhibition of V. harveyi BB721, confirmation, cytotoxicity control for AI-2 quorum sensing inhibitors, strain BB721, absorbance OD600; shares compounds with AI-2 QS mod; Vibrio harveyi BB721 growth, 9 h; growth inhibition, % at 7.5 µM; 750 tested, 3% active;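 active means every replicate shows growth inhibition above 50%; inconclusive means at least half but not all replicates above 50% inhibition; inactive means under half of replicates above 50% inhibition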
JMH597 AI-2 mod: Vibrio harveyi AI-2 signaling luminescence modulation – JMH597 strain, confirmation | 750 tested, 97% active | Vibrio harveyi JMH597 AI-2 quorum sensing luminescence, 9 h; luxN and CqsS knockout, AI-2 only | shares compounds with AI-2 QS mod | inhibition, % at 7.5 µM;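 active means every replicate shows more than 75% inhibition of signal versus neutral control wells; inconclusive means half to three quarters of replicates exceed 75% inhibition; inactive means fewer than half of replicates exceed 75% inhibition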
* = called active by the depositor; i = inactive; ? = inconclusive; nt = not tested or not shown.

SMILES | PolyA inhibitor | STK33 inh | GSK3beta inhib | Yeast superoxide | AI-2 QS mod | GSK3A inh | JMH597 growth | BB721 const-QS lum | BB721 growth | JMH597 AI-2 mod
CC(NC(=O)Cc1ccsc1)c1ccc(Cl)cc1Cl (stereo not given) | 1.9 | -0.8 | -2.6 | 103.2 | 11.8 | 0.2 | nt | nt | nt | nt
CN(CC(=O)Nc1ccc(Cl)cc1)C(=O)CNC(=O)c1cccs1 | nt | 0.4 | nt | 94.4 | nt | -3.5 | nt | nt | nt | nt
Cn1nc(C(F)(F)F)c2cc(NC(=O)OCc3ccc(F)cc3)sc21 | -9.1 | -0.2 | 1.2 | 95.5 | -92.8* | -0.4 | 13.2 | 98.7* | 39.9 | 98.1*
N#Cc1nc(-c2cccs2)oc1NCc1ccc2c(c1)OCO2 | -9.1 | -0.9 | -4.7 | 95.4 | -85.4* | 8.8 | 32.5 | 93.7* | 31.6 | 96.3*
N#Cc1nc(-c2cccs2)oc1NCCc1ccccc1 | 31.2 | 0.4 | 0.5 | 98.2 | 2.4 | 13.4 | nt | nt | nt | nt
CCOc1ccc(N/C(=N/c2nc(C)cc(C)n2)NC(C)=O)cc1 | 7.0 | -3.5 | -2.7 | 96.1 | 1.6 | -0.9 | nt | nt | nt | nt
O=C(CN1C(=O)c2ccccc2C1=O)Nc1cccc(Cl)c1 | -9.8 | 0.8 | -1.1 | 102.3 | -93.5* | -0.5 | 11.2 | 98.8* | 3.3 | 99.1*
CCC1(c2ccccc2)NC(=O)N(CC(=O)Nc2ccc(OC)nc2)C1=O (stereo not given) | -17.2 | -0.9 | 0.6 | 94.2 | -87.6* | 1.5 | 2.0 | 89.8* | -0.4 | 94.3*
N#Cc1nc(-c2ccc(F)cc2)oc1NCc1cccc2c1OCO2 | ? | -1.0 | -0.2 | 94.6 | ? | -2.2 | 3.4 | 89.4* | -9.9 | 92.6*
O=C(COn1nnc2ccc(Cl)cc21)NCc1ccccc1 | 5.7 | 0.1 | -0.6 | 73.0 | -88.9* | 6.4 | 4.0 | 95.8* | -4.9 | 97.2*
Cc1cc(NC(=O)CN2C(=O)c3ccccc3C2=O)no1 | 10.6 | -0.8 | -1.2 | 99.5 | ? | -0.1 | -1.8 | 83.7* | -5.3 | 87.1*
O=C(Cc1ccc([N+](=O)[O-])cc1)N/N=C/c1ccc([N+](=O)[O-])o1 | 3.0 | -0.3 | 0.8 | 121.2 | 1.4 | -0.7 | nt | nt | nt | nt
Cc1c(Br)c(C(=O)NNC(=O)c2ccc(C(C)(C)C)cc2)nn1C | -9.5 | -0.9 | -3.5 | 90.6 | -87.6* | -1.7 | 11.8 | 96.4* | 22.7 | 97.5*
Cc1ccc(/C=N/NC(=O)c2nnn(-c3nonc3N)c2-c2cccs2)cc1 | -2.7 | 0.2 | 1.6 | 86.6 | 21.6 | 38.9 | nt | nt | nt | nt
C=CCn1c(Sc2ncc([N+](=O)[O-])s2)n[nH]c1=O | -17.0 | 1.8 | 2.1 | 109.5 | ? | 0.7 | nt | nt | nt | nt
Nc1nc(NCc2ccc(Cl)cc2)nc(NCCO)c1[N+](=O)[O-] | 6.7 | -2.4 | -1.5 | 106.4 | 19.9 | 12.6 | nt | nt | nt | nt
Cc1ccc(-c2nc(C#N)c(NCc3cccc4c3OCO4)o2)cc1 | 4.5 | 0.1 | 0.1 | 110.0 | -46.3 | -0.3 | nt | nt | nt | nt
O=C(Cc1ccsc1)Nc1ccc(S(=O)(=O)C(F)F)cc1 | -10.0 | -0.8 | 4.5 | 83.6 | -86.9* | -0.1 | 19.0 | 97.1* | -16.8 | 99.8*
O=C(/C=C/c1ccccc1Cl)NCc1ccco1 | 15.0 | -1.4 | -0.2 | 85.8 | -83.1* | -1.2 | 4.8 | 93.0* | 18.3 | 93.7*
O=C(NCCOc1ccccc1)c1cc2ccccc2o1 | 25.6 | -1.7 | 3.0 | 112.3 | -81.7* | 4.3 | 7.4 | 87.2* | -6.8 | 91.9*
Clc1ccccc1/C=C/c1nc(-c2cccnc2)no1 | -7.7 | -1.3 | 1.5 | 103.6 | -66.1 | -2.9 | nt | nt | nt | nt
Cc1ccc(-c2csc(NC(=O)c3ccc(C)o3)n2)cc1 | -7.2 | -2.2 | 0.4 | 95.5 | 0.4 | -1.6 | nt | nt | nt | nt
O=C(C[n+]1ccccc1)Nc1cc(C(F)(F)F)ccc1Cl | 13.2 | nt | -0.9 | 112.4 | 21.8 | nt | nt | nt | nt | nt
Cc1occc1C(=O)NCCCCNC(=O)c1ccoc1C | 10.1 | -0.3 | 3.6 | 93.3 | 9.3 | -1.7 | nt | nt | nt | nt
Cn1c(C(=O)NCCc2c[nH]c3ccccc23)cc2sccc21 | -14.2 | -0.9 | -3.5 | 102.4 | ? | -0.1 | -20.0 | 93.3* | -16.8 | 93.7*
SMILES | PolyA inhibitor | STK33 inh | GSK3beta inhib | Yeast superoxide | AI-2 QS mod | GSK3A inh | JMH597 growth | BB721 const-QS lum | BB721 growth | JMH597 AI-2 mod
O=C(NC(=O)N1CCCCC1)c1ccccc1 | -9.5 | -1.7 | 1.4 | 99.0 | 16.4 | -1.7 | nt | nt | nt | nt
Cc1ccc(S(=O)(=O)N/N=C\C=C\c2ccccc2)cc1 | 30.3 | 0.1 | 2.6 | 88.0 | -98.1* | 0.4 | 51.2 | 99.8* | 24.7 | 99.9*
CCC1(c2ccccc2)NC(=O)N(CC(=O)NCc2ccc(C)cc2)C1=O (stereo not given) | -11.2 | 0.0 | 1.1 | 90.9 | -90.8* | 1.4 | -12.9 | 94.2* | -31.4 | 96.8*
COc1ccc(Cc2nnc(CCc3ccccc3)s2)cc1 | -21.1 | 0.1 | 1.4 | 105.5 | ? | -0.7 | -30.7 | 78.3* | -33.1 | 86.4*
CCc1nc2sc3c(c2c(=O)n1N)CC(C)(C)OC3 | 11.0 | 1.6 | 0.6 | 95.5 | 3.3 | -2.0 | nt | nt | nt | nt
COc1ccc(C(CC(=O)c2ccc(O)cc2)S(=O)(=O)c2ccc(C)cc2)cc1 (stereo not given) | -6.8 | 3.2 | -2.7 | 86.0 | -90.9* | -3.4 | 3.4 | 95.7* | -12.6 | 97.2*
CCc1cccc(CC)c1NC(=O)CN1CCc2cc(OC)c(OC)cc2C1 | -5.3 | -1.1 | 1.7 | i | 10.6 | -0.3 | nt | nt | nt | nt
CCCCC(=O)NC(=S)Nc1ccc(S(=O)(=O)N2CCCC2)cc1 | 7.8 | -0.4 | -1.5 | 112.2 | -84.2* | -2.5 | 17.5 | 85.5* | 5.1 | 92.4*
COc1ccc(NC(=O)C2CC(c3ccccc3Cl)=NO2)cc1 (stereo not given) | 14.9 | -0.6 | -2.1 | 103.9 | -17.7 | -1.8 | nt | nt | nt | nt
CCCCC(Br)C(=O)Nc1ccc(S(=O)(=O)Nc2cc(C)nc(C)n2)cc1 (stereo not given) | 0.7 | -2.1 | 4.6 | 80.5 | -86.1* | 0.7 | -11.8 | 88.2* | 2.7 | 90.2*
